Here are results for six compounds from ChEMBL document CHEMBL3600315, “Molecular modeling based approach, synthesis, and cytotoxic activity of novel benzoin derivatives targeting phosphoinostide 3-kinase (PI3Kα)” (Bioorg Med Chem Lett, 2015).

The source made the active and inactive calls. No cut-off for these calls is given here.

This experiment deals with HCT-116. The experiment can be described thus: Induction of apoptosis in human HCT116 cells assessed as increase in caspase-3 activity at 700 uM after 24 hrs by DEVD-pNA substrate-based colorimetric assay relative to control. The experiment is classed as functional, cell-based. In short, it runs like this:
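HCT116 cells were incubated with each compound for 24 or 48 h. Caspase-3 enzyme activity was measured relative to untreated control cells. Values are means of two independent experiments, with P < 0.05 taken as significant.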

With `O=C(OC(C(=O)c1ccccc1)c1ccccc1)c1ccccc1F` (stereo unspecified), the result was Active.
Turning to `O=C(OC(C(=O)c1ccccc1)c1ccccc1)c1ccc([N+](=O)[O-])cc1` (stereo unspecified), the outcome was Active.
With `O=C(OC(C(=O)c1ccccc1)c1ccccc1)c1ccc(Cl)cc1` (stereo unspecified), the result was Active.
For `O=C(OC(C(=O)c1ccccc1)c1ccccc1)c1cccc(F)c1` (stereo unspecified), the outcome was Active.
As for `COc1ccc(C(=O)C(O)c2ccc(OC)cc2)cc1` (stereo unspecified), the outcome was Active.
In the case of `O=C(OC(C(=O)c1ccccc1)c1ccccc1)c1ccc(F)cc1` (stereo unspecified), the result was Active.
